# Screens: PubChem BioAssay, The Scripps Research Institute Molecular Screening Center
# Fam108B inh – Fam108B inhibition, counter-screen for RBBP9 inhibitors; inhibition, % at 9.51 µM; hit rate 0.33% among 300,000; recombinant Fam108B, FP-Rh probe fluorescence polarization; AID 1947;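 active = inhibition above the screen mean inhibition plus 3 SD, computed separately per campaign, cut at about 18% in these data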;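 note: inhibitors lower polarization as less probe binds the enzyme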
# procasp3 activ – procaspase-3 (human) activation; P42574; recombinant procaspase-3 D3A, Ac-DEVD-pNA absorbance 405 nm; activation, % at 8.5 µM; hit rate 0.11% among 330,000; AID 463141;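 active = activation above the mean of all tested compounds plus 3 SD, cut at about 21% in these data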;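 note: 0% = DMSO alone and 100% = DMSO wells spiked with extra 5 µM PC-3 D3A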
#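 Assay system: Procaspase-3 D3A mutant, all three cleavage aspartates alanine. Buffer or medium: Zinc-free HEPES saline buffer with Triton X-100. Times: 1 h compound preincubation, 2 h substrate hydrolysis at 25 °C. Measured by: 405 nm absorbance of p-nitroaniline, reads at 0 and 120 min. Read-out basis: percent activation relative to control range. Replicates: singlicate.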
# PME-1 inh – blocks human protein phosphatase methylesterase 1. Q9Y570. hit rate 0.53% among 320,000. AID 2130. inhibition, % at 5.9 µM. recombinant PME-1, FP-Rh probe fluorescence polarization;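 active = inhibition above the campaign mean of all compounds plus 3 SD, cut at about 26% in these data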;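 note: competitive labeling of PME-1 active site by serine hydrolase directed probe; 0% = PME-1 with DMSO and 100% = wells lacking PME-1 enzyme; inhibitors block probe labeling so polarization falls and inhibition rises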
# LYPLA1 counter – LYPLA1 (human) inhibition in PME1 counter-screen | recombinant LYPLA1, FP-Rh probe fluorescence polarization | inhibition, % at 5.9 µM | hit rate 0.16% among 320,000 | AID 2174;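 active = inhibition above the mean of all tested compounds plus 3 SD, set per campaign, cut at about 14% in these data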;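 note: inhibitors block serine hydrolase probe labeling of LYPLA1 so polarization falls; 0% = enzyme with DMSO and 100% = wells lacking LYPLA1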
# Target sequence (O75608 whole entry, looked up): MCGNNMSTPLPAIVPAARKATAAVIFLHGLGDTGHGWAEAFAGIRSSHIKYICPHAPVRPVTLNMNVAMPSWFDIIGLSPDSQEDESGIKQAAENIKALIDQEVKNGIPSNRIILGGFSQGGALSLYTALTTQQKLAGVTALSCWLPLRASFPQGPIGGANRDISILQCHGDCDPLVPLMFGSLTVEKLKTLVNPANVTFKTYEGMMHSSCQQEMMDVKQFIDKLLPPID
# LYPLA2 inh – blocks human lysophospholipase 2, a PME1 counter-screen. O95372. inhibition, % at 5.9 µM. hit rate 0.38% among 320,000. recombinant LYPLA2, FP-Rh probe fluorescence polarization. AID 2177;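 active = inhibition above the screen-wide mean plus 3 SD, limit set per campaign, cut at about 26% in these data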;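 note: 0% = LYPLA2 with DMSO and 100% = wells lacking LYPLA2 enzyme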
# proCasp7 act – counter-screen: procaspase-7 (human) activation | activation, % at 8.5 µM | recombinant procaspase-7, Ac-DEVD-pNA absorbance 405 nm; D23A/D198A/D206A triple mutant, cannot self-cleave; scale: DMSO 0, 5 µM enzyme 100 | hit rate 0.093% among 330,000;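 active = percent activation above the screen-wide mean plus 3 SD, cut at about 25% in these data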
#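 System: Uncleavable procaspase-7 mutant enzyme; Amount: 2 µM procaspase-7 mutant as dispensed; Schedule: 1 h compound preincubation, 2 h substrate cleavage, 25 °C; Measured by: 405 nm absorbance of p-nitroaniline; Evaluation: percent activation from buffer-corrected 0–120 min absorbance change; Control set: low DMSO alone, high DMSO plus 5 µM PC-7.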
# PC3 D3A act – counter-screen for dual procaspase-3/7 activators: human procaspase-3 activation; shares compounds with proCasp7 act; recombinant PC-3 D3A, Ac-DEVD-pNA absorbance 405 nm; aspartates 9, 28, 175 changed to alanine; 100% = enzyme control; activation, % at 8.5 µM; 290 tested, under 10 active;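 active = mean percent activation across triplicates above a set limit taken from the earlier primary procaspase-3 screen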;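 note: 0% = DMSO wells and 100% = DMSO wells with 5 µM added PC-3 D3A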
# PC7 dual conf – procaspase-7 (human) activation, dual activator confirmation; shares compounds with proCasp7 act; recombinant procaspase-7, Ac-DEVD-pNA absorbance 405 nm; D23A/D198A/D206A mutant that cannot self-cleave; activation, % at 8.5 µM; 290 tested, under 10 active;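 active = mean activation above a set limit carried over from the earlier primary screen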;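 note: 0% = DMSO only and 100% = DMSO with added 5 µM PC-7 enzyme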
# The depositor's hits bear a star; · = no result shown. Hits are enriched below; roughly 1% of the tested compounds scored in any of these assays.
SMILES,Fam108B inh,procasp3 activ,PME-1 inh,LYPLA1 counter,LYPLA2 inh,proCasp7 act,PC3 D3A act,PC7 dual conf
C=CCOC(=O)C1=C(C)NC(SCC)=C(C#N)C1c1ccc(Cl)cc1 (stereo not given),-14,18,-20,-13,-16,26*,5,6
CC(C)OC(=O)CC(=O)CSc1nc2c(cc1C#N)CCCCCC2,2,62*,-3,-1,9,75*,-29,-27
CC(C)c1ccc(N(CC(=O)NC(C)(C)C)C(=O)CCC(=O)Nc2nccs2)cc1,-5,4,2,2,13,8,·,·
COc1ccc2sc(-c3ccc(N(C)C)cc3)c(C#CC(C)(C)O)c2c1,·,49*,10,0,1,70*,-30,-36
Cc1cc(=O)[nH]c(SC(C)C(=O)Nc2cccc3ccccc23)n1 (stereo not given),1,5,-2,3,5,-2,·,·
Cc1cc(C)cc(NC(=O)CSc2nc3ccccc3nc2N2CCCC2)c1,4,7,5,-4,-1,39*,-29,-34
CCN(CC)c1ccc(/C=N/NC(=O)c2nnn(-c3nonc3N)c2C(C)C)c(O)c1,6,59*,17,-7,10,44*,-30,-35
COc1ccc(C2CC(c3ccccc3)=NN2c2ccc(S(N)(=O)=O)cc2)cc1 (stereo not given),2,28*,9,-5,0,51*,-28,-35
Cc1cc(Br)ccc1NC(=O)CN(C)C(=O)c1cc(S(=O)(=O)N(C)C)ccc1N1CCCC1,-2,7,-5,-3,4,-3,·,·
COC(=O)C1C(O)=C(C=Nc2ccc(N)cc2)C(=O)CC1(C)C (stereo not given),2,11,0,4,5,36*,3,0
O=c1c(O)c(-c2ccc3c(c2)OCO3)oc2ccccc12,-4,37*,-1,0,0,30*,23*,19
O=C(Nc1ccc(-c2csc(Nc3cccc(C(F)(F)F)c3)n2)cc1)c1ccccc1,10,7,-3,-24,-25,15,·,·
Cc1ccc2c(c1)cc1c(=O)n(CC(=O)NCc3ccccn3)nc(C)n12,-5,-3,1,-2,2,-1,·,·
